According to ChEMBL document CHEMBL4304789, “Design, Synthesis, and Biological Evaluation of 2,4-Imidazolinedione Derivatives as HDAC6 Isoform-Selective Inhibitors” (ACS Med Chem Lett, 2019):
Calls of active or inactive are those of the source. The rule behind the calls is not given here.

Experiments:
[1] = target: Histone deacetylase 3 (Homo sapiens, UniProt O15379); experiment: Inhibition of HDAC3 (unknown origin) using Ac-LeuGlyLys(Ac)-AMC as substrate preincubated for 5 mins followed by substrate addition and measured after 60 mins by fluorescence based assay
[2] = target: Histone deacetylase 4 (Homo sapiens, UniProt P56524); experiment: Inhibition of HDAC4 (unknown origin) using Ac-LeuGlyLys(tfa)-AMC as substrate preincubated for 5 mins followed by substrate addition and measured after 60 mins by fluorescence based assay
[3] = target: T1, Histone deacetylase 7 (Homo sapiens, UniProt Q8WUI4); experiment: Inhibition of HDAC7 (unknown origin) using Ac-LeuGlyLys(tfa)-AMC as substrate preincubated for 5 mins followed by substrate addition and measured after 60 mins by fluorescence based assay
T1 sequence (Q8WUI4 whole entry): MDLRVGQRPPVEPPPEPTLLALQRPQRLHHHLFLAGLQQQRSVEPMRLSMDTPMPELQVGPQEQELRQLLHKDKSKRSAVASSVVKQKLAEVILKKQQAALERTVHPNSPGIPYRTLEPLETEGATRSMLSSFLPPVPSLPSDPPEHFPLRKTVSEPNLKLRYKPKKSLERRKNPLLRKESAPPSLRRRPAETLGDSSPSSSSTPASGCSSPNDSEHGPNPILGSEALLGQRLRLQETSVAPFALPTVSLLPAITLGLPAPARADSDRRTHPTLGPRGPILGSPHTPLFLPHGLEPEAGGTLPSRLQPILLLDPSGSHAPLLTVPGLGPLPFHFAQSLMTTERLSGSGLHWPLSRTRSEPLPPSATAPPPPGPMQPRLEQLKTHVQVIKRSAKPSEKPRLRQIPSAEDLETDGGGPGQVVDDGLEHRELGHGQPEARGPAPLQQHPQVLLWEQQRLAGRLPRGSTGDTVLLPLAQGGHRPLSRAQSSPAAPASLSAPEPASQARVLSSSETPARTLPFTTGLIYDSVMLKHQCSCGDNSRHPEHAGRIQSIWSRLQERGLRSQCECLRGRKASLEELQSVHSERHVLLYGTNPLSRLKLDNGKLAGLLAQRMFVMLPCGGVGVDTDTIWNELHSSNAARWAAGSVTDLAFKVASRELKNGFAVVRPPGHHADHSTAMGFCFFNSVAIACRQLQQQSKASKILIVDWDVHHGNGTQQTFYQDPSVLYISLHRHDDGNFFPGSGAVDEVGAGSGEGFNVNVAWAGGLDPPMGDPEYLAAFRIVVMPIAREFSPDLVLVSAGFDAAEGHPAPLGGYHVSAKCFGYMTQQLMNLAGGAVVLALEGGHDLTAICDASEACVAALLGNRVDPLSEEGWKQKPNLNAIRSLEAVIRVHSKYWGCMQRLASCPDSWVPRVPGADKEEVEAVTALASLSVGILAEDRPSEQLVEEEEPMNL

[4] = target: T2, Histone deacetylase 8 (Homo sapiens, UniProt Q9BY41); experiment: Inhibition of HDAC8 (unknown origin) using Ac-LeuGlyLys(tfa)-AMC as substrate preincubated for 5 mins followed by substrate addition and measured after 60 mins by fluorescence based assay
T2 sequence (Q9BY41 whole entry): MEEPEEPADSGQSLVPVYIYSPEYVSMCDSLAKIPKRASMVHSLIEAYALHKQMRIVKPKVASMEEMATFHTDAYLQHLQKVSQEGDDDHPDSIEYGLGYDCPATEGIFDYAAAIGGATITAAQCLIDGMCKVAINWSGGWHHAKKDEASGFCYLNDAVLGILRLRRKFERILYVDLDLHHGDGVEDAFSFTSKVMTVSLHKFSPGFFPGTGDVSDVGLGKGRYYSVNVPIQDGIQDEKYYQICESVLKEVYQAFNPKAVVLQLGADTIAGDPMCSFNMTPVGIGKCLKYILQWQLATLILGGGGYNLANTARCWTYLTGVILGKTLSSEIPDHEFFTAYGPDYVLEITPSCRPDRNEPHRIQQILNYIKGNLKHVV

[5] = target: T3, Polyamine deacetylase HDAC10 (Homo sapiens, UniProt Q969S8); experiment: Inhibition of HDAC10 (unknown origin) using Ac-ArgThr- Lys(Ac)Lys(Ac)-AMC as substrate preincubated for 5 mins followed by substrate addition and measured after 60 mins by fluorescence based assay
T3 sequence (Q969S8 whole entry): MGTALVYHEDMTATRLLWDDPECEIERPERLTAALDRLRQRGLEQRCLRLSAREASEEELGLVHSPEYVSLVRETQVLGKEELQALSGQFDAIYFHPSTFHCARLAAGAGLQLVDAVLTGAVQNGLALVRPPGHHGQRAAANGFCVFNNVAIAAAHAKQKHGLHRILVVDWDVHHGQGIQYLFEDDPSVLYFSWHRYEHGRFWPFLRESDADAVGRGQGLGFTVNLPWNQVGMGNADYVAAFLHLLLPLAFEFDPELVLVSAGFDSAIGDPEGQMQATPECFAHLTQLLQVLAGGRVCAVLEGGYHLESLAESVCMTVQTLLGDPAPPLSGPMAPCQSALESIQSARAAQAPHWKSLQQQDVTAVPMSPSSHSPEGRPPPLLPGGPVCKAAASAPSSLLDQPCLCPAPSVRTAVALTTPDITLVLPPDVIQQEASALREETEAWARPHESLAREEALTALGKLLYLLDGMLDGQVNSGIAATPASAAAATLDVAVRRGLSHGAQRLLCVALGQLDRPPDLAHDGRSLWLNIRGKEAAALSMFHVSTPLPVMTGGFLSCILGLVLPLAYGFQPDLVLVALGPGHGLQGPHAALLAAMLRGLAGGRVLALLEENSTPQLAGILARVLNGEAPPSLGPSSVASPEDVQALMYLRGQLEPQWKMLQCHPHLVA

[6] = system: HL-60; experiment: Antiproliferative activity against human HL60 cells incubated for 48 hrs by MTT assay; type: functional, cell-based; conditions: HL-60, 48 h
[7] = species on record: Homo sapiens; experiment: Selectivity ratio of IC50 for HDAC7 (unknown origin) to IC50 for HDAC6 (unknown origin)
How it was run: (§1)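 Each isoform's IC50 comes from a dose–effect curve in an HDAC isoform inhibition panel, with replicates n ≥ 2. The ratio is that isoform's IC50 divided by the HDAC6 IC50.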

[8] = species on record: Homo sapiens; experiment: Selectivity ratio of IC50 for HDAC11 (unknown origin) to IC50 for HDAC6 (unknown origin); how it was run: as §1
[9] = system: HL-60; experiment: Induction of cell cycle arrest in human HL60 cells assessed as accumulation of cells at subG1 phase at 0.25 to 0.45 uM incubated for 48 hrs by PI staining based flow cytometric analysis; type: functional
How it was run: (§2)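 PI staining of HL-60 cells, with DMSO-treated cells as control, used to read cell-cycle phase distribution including G1 and subG1 fractions. Mean ± SD of at least three independent experiments.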

[10] = system: HL-60; experiment: Induction of cell cycle arrest in human HL60 cells assessed as accumulation of cells at G1 phase at 0.25 to 0.45 uM incubated for 48 hrs by PI staining based flow cytometric analysis; type: functional; how it was run: as §2
[11] = target: Histone deacetylase (Homo sapiens) (UniProt Q13547+O15379+Q9UBN7+Q92769+Q9UQL6+Q8WUI4+Q9BY41+Q96DB2+P56524+Q9UKV0+Q969S8); conditions: at 0.08 to 1.6 µM

Histone deacetylase 4, sequence (P56524 whole entry): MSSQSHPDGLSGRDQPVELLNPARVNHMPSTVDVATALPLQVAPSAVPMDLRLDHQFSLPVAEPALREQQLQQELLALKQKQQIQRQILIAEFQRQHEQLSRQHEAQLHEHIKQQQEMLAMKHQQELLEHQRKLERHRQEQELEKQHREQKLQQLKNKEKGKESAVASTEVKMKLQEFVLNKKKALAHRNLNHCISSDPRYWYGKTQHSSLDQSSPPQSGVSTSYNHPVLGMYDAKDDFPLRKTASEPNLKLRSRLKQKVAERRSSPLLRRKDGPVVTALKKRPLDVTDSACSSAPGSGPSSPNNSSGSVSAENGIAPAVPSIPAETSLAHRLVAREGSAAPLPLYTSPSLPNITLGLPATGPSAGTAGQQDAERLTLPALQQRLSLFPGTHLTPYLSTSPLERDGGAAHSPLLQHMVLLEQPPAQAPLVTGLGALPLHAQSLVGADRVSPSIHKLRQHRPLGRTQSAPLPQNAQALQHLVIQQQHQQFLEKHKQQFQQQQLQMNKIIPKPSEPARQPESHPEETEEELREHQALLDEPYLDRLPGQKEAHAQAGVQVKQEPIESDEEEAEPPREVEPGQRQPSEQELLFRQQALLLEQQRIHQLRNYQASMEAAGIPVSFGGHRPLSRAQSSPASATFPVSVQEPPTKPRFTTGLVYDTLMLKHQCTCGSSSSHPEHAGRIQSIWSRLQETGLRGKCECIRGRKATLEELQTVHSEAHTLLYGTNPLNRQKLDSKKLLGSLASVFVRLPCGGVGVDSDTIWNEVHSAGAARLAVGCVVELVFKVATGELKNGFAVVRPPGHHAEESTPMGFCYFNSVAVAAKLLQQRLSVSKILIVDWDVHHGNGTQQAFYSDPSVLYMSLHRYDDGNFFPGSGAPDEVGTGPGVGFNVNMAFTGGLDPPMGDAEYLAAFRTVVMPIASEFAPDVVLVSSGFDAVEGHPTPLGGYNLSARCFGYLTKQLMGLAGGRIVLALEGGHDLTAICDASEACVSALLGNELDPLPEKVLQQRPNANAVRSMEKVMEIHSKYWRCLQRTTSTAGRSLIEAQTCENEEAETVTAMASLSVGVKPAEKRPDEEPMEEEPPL
Histone deacetylase 3, sequence (O15379 whole entry): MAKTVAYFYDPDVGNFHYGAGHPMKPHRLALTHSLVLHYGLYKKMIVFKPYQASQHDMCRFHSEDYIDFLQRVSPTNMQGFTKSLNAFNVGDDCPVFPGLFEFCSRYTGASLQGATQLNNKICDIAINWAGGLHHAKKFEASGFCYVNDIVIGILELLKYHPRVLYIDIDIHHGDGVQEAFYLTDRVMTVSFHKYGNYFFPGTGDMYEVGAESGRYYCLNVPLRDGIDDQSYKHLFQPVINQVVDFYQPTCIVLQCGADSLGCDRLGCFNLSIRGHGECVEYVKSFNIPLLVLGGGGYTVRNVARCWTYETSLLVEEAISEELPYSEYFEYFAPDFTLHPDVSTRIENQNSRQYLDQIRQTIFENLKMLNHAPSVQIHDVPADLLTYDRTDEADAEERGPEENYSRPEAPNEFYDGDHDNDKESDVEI

Row | IC50 [1] [nM] | IC50 [2] [nM] | IC50 [3] [nM] | IC50 [4] [nM] | IC50 [5] [nM] | IC50 [6] [nM] | Ratio IC50 [7] | Ratio IC50 [8] | inhibition [11] | SMILES | Activity [9] | Activity [10]
1 | 96 | 27000 | 8800 | 3600 | 114 | 610 |  |  |  | O=C(CCC1C(=O)N(c2ccc(Cl)cc2)C(=O)N1Cc1ccccc1)Nc1ccc(C(=O)NO)cc1 (stereo not given) |  | 
2 | 235 | > 100000 | > 100000 | > 100000 | 164 | 250 | > 20000 | > 20000 | Active | Cc1ccc(CN2C(=O)N(c3ccc(Cl)cc3)C(=O)C2CCC(=O)Nc2ccc(C(=O)NO)cc2)cc1 (stereo not given) | Active | Active
3 | 126 | > 100000 | 6000 | 6700 | 268 | 340 |  |  |  | O=C(CCC1C(=O)N(c2ccc(Cl)cc2)C(=O)N1Cc1ccc(Br)cc1)Nc1ccc(C(=O)NO)cc1 (stereo not given) | Active | Active
